Test results taken from ChEMBL document CHEMBL1145037, “Structural properties of dibenzosuberanylpiperazine derivatives for efficient reversal of chloroquine resistance in Plasmodium chabaudi” (2003).

How the values were obtained:
[1] = chloroquine-resistant reversal activity was determined in female mice (Mus musculus) after intraperitoneal administration of 50 mg; assay type: functional, Plasmodium chabaudi
Procedure, shortened: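 Female ICR CD-1 mice, 4–5 weeks old, given 5×10^6 P. chabaudi AS 3CQ (CQ-resistant) line PRBC iv (thawed from cryopreserved blood). 2 h later, test compound (in DMSO diluted with saline to 10% DMSO) ip plus chloroquine 3 or 4 mg/kg ip, repeated daily for 4 total injections. Controls: DMSO, CQ alone, compound alone. Parasitemia per 10 000 RBC on Giemsa smears daily for 5 days.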

[2] = Antimalarial activity was determined in female mice (Mus musculus) after intraperitoneal administration of 50 mg; assay type: functional, Plasmodium chabaudi
Procedure, shortened: (§1)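 4- to 5-week-old female ICR (CD-1) mice infected iv with 5×10^6 parasitized RBC of CQ-resistant 3CQ line of P. chabaudi AS, thawed from cryopreserved stock. Compound dissolved in DMSO, diluted with saline to 10% (w/v) DMSO, given ip 2 h post-infection and daily for 3 more days (four injections). Parasitemia (PRBC per 10 000 RBC, Giemsa thin films) read daily for 5 days; two mice per compound, three or five for some.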

[3] = test system: Mus musculus; assay: Chloroquine resistant reversal activity was determined in female mice after intraperitoneal administration of 50 mg and 4 mg of chloroquine; assay type: functional
Procedure, shortened: (§2)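 Female ICR (CD-1) mice, 4-5 weeks old, infected iv with 5×10^6 PRBC of CQ-resistant 3CQ line of P. chabaudi AS (cryopreserved stock). 2 h later, test compound (in DMSO diluted with saline to 10% w/v DMSO) given ip, followed by ip CQ; repeated for 3 more days (four injections). Groups: DMSO, CQ alone, compound alone, combination. Parasitemia from Giemsa thin films, daily days 0-4.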

[4] = test system: Mus musculus; assay: Chloroquine resistant reversal activity was determined on day 4 in female mice after intraperitoneal administration of 5 mg and 4 mg of chloroquine; assay type: functional; procedure, shortened: as §2
[5] = test system: Mus musculus; assay: Chloroquine resistant reversal activity was determined on day 1 in female mice after intraperitoneal administration of 5 mg and 4 mg of chloroquine; assay type: functional; procedure, shortened: as §2
[6] = test system: Mus musculus; assay: Chloroquine resistant reversal activity was determined on day 4 in female mice after intraperitoneal administration of 40 mg and 4 mg of chloroquine; assay type: functional; procedure, shortened: as §2
[7] = test system: Mus musculus; assay: Chloroquine resistant reversal activity was determined on day 3 in female mice after intraperitoneal administration of 50 mg and 4 mg of chloroquine; assay type: functional; procedure, shortened: as §2
[8] = test system: Mus musculus; assay: Chloroquine resistant reversal activity was determined on day 3 in female mice after intraperitoneal administration of 5 mg and 4 mg of chloroquine; assay type: functional; procedure, shortened: as §2
[9] = test system: Mus musculus; assay: Chloroquine resistant reversal activity was determined on day 1 in female mice after intraperitoneal administration of 10 mg and 4 mg of chloroquine; assay type: functional; procedure, shortened: as §2
[10] = test system: Mus musculus; assay: Chloroquine resistant reversal activity was determined on day 4 in female mice after intraperitoneal administration of 30 mg and 4 mg of chloroquine; assay type: functional; procedure, shortened: as §2
[11] = test system: Mus musculus; assay: Chloroquine resistant reversal activity was determined on day 4 in female mice after intraperitoneal administration of 15 mg and 4 mg of chloroquine; assay type: functional; procedure, shortened: as §2
[12] = test system: Mus musculus; assay: Chloroquine resistant reversal activity was determined on day 3 in female mice after intraperitoneal administration of 15 mg and 4 mg of chloroquine; assay type: functional; procedure, shortened: as §2
[13] = test system: Mus musculus; assay: Chloroquine resistant reversal activity was determined on day 3 in female mice after intraperitoneal administration of 40 mg and 4 mg of chloroquine; assay type: functional; procedure, shortened: as §2
[14] = test system: Mus musculus; assay: Chloroquine resistant reversal activity was determined on day 2 in female mice after intraperitoneal administration of 10 mg and 4 mg of chloroquine; assay type: functional; procedure, shortened: as §2
[15] = test system: Mus musculus; assay: Chloroquine resistant reversal activity was determined on day 0 in female mice after intraperitoneal administration of 15 mg and 4 mg of chloroquine; assay type: functional; procedure, shortened: as §2
[16] = test system: Mus musculus; assay: Chloroquine resistant reversal activity was determined on day 2 in female mice after intraperitoneal administration of 15 mg and 4 mg of chloroquine; assay type: functional; procedure, shortened: as §2
[17] = test system: Mus musculus; assay: Chloroquine resistant reversal activity was determined on day 3 in female mice after intraperitoneal administration of 30 mg and 4 mg of chloroquine; assay type: functional; procedure, shortened: as §2
[18] = test system: Mus musculus; assay: Chloroquine resistant reversal activity was determined on day 0 in female mice after intraperitoneal administration of 5 mg and 4 mg of chloroquine; assay type: functional; procedure, shortened: as §2
[19] = test system: Mus musculus; assay: Chloroquine resistant reversal activity was determined on day 4 in female mice after intraperitoneal administration of 10 mg and 4 mg of chloroquine; assay type: functional; procedure, shortened: as §2
[20] = test system: Mus musculus; assay: Chloroquine resistant reversal activity was determined on day 0 in female mice after intraperitoneal administration of 40 mg and 4 mg of chloroquine; assay type: functional; procedure, shortened: as §2
[21] = test system: Mus musculus; assay: Chloroquine resistant reversal activity was determined on day 0 in female mice after intraperitoneal administration of 10 mg and 4 mg of chloroquine; assay type: functional; procedure, shortened: as §2
[22] = test system: Mus musculus; assay: Chloroquine resistant reversal activity was determined on day 1 in female mice after intraperitoneal administration of 30 mg and 4 mg of chloroquine; assay type: functional; procedure, shortened: as §2
[23] = test system: Mus musculus; assay: Chloroquine resistant reversal activity was determined on day 0 in female mice after intraperitoneal administration of 50 mg and 4 mg of chloroquine; assay type: functional; procedure, shortened: as §2
[24] = test system: Mus musculus; assay: Chloroquine resistant reversal activity was determined on day 1 in female mice after intraperitoneal administration of 40 mg and 4 mg of chloroquine; assay type: functional; procedure, shortened: as §2
[25] = test system: Mus musculus; assay: Chloroquine resistant reversal activity was determined on day 2 in female mice after intraperitoneal administration of 40 mg and 4 mg of chloroquine; assay type: functional; procedure, shortened: as §2
[26] = test system: Mus musculus; assay: Chloroquine resistant reversal activity was determined on day 2 in female mice after intraperitoneal administration of 30 mg and 4 mg of chloroquine; assay type: functional; procedure, shortened: as §2
[27] = test system: Mus musculus; assay: Chloroquine resistant reversal activity was determined on day 1 in female mice after intraperitoneal administration of 15 mg and 4 mg of chloroquine; assay type: functional; procedure, shortened: as §2
[28] = test system: Mus musculus; assay: Chloroquine resistant reversal activity was determined on day 4 in female mice after intraperitoneal administration of 50 mg and 4 mg of chloroquine; assay type: functional; procedure, shortened: as §2
[29] = test system: Mus musculus; assay: Chloroquine resistant reversal activity was determined on day 1 in female mice after intraperitoneal administration of 50 mg and 4 mg of chloroquine; assay type: functional; procedure, shortened: as §2
[30] = test system: Mus musculus; assay: Chloroquine resistant reversal activity was determined on day 2 in female mice after intraperitoneal administration of 5 mg and 4 mg of chloroquine; assay type: functional; procedure, shortened: as §2
[31] = test system: Mus musculus; assay: Chloroquine resistant reversal activity was determined on day 3 in female mice after intraperitoneal administration of 10 mg and 4 mg of chloroquine; assay type: functional; procedure, shortened: as §2
[32] = test system: Mus musculus; assay: Chloroquine resistant reversal activity was determined on day 2 in female mice after intraperitoneal administration of 50 mg and 4 mg of chloroquine; assay type: functional; procedure, shortened: as §2
[33] = test system: Mus musculus; assay: Chloroquine resistant reversal activity was determined on day 0 in female mice after intraperitoneal administration of 30 mg and 4 mg of chloroquine; assay type: functional; procedure, shortened: as §2
[34] = test system: Mus musculus; assay: Chloroquine resistant reversal activity was determined in female mice after intraperitoneal administration of 50 mg and 3 mg of chloroquine; assay type: functional; procedure, shortened: as §2
[35] = test system: Mus musculus; assay: Antimalarial activity was determined in female mice after intraperitoneal administration of 15 mg of the compound; assay type: functional; procedure, shortened: as §1
[36] = test system: Mus musculus; assay: Chloroquine resistant reversal activity was determined in female mice after intraperitoneal administration of 15 mg and 4 mg of chloroquine; assay type: functional; procedure, shortened: as §2

CCCCCCCCCCCCCCC(O)CN1CCN(C2c3ccccc3CCc3ccccc32)CC1 (stereo unspecified)
Reversal activity [1]: 110%
Antimalarial activity [2]: 122%

C=CC(C)N1CCN(C2c3ccccc3CCc3ccccc32)CC1 (stereo unspecified)
Reversal activity [3]: 0%
Antimalarial activity [2]: 22%

C=CCCC(O)CN1CCN(C2c3ccccc3CCc3ccccc32)CC1 (stereo unspecified)
Reversal activity [1]: 0%
Antimalarial activity [2]: 101%

C=CC(O)CN1CCN(C2c3ccccc3CCc3ccccc32)CC1 (stereo unspecified)
Reversal activity [4]: 11%
Reversal activity [5]: 76%
Reversal activity [6]: 0%
Reversal activity [7]: 0%
Reversal activity [8]: 12%
Reversal activity [9]: 62%
Reversal activity [10]: 0%
Reversal activity [11]: 5.4%
Reversal activity [12]: 9.5%
Reversal activity [13]: 0%
Reversal activity [14]: 21%
Reversal activity [15]: 0%
Reversal activity [16]: 16%
Reversal activity [17]: 2.9%
Reversal activity [18]: 0%
Reversal activity [19]: 6%
Reversal activity [20]: 0%
Reversal activity [21]: 0%
Reversal activity [22]: 55%
Reversal activity [23]: 0%
Reversal activity [24]: 33%
Reversal activity [25]: 10%
Reversal activity [26]: 38%
Reversal activity [3]: 0%
Reversal activity [27]: 49%
Reversal activity [28]: 0%
Reversal activity [29]: 42%
Reversal activity [30]: 32%
Reversal activity [31]: 7.9%
Reversal activity [32]: 6.2%
Antimalarial activity [2]: 82%
Reversal activity [33]: 0%

Cl.c1ccc2c(c1)CCc1ccccc1C2N1CCNCC1
Reversal activity [3]: 2%
Antimalarial activity [2]: 68%

CCCCCCCCC(O)CN1CCN(C2c3ccccc3CCc3ccccc32)CC1 (stereo unspecified)
Reversal activity [1]: 84%
Antimalarial activity [2]: 152%

CCCCCCCCCCCCC(O)CN1CCN(C2c3ccccc3CCc3ccccc32)CC1 (stereo unspecified)
Reversal activity [1]: 64%
Antimalarial activity [2]: 138%

CCCCCCCCCCCCCCCCC(O)CN1CCN(C2c3ccccc3CCc3ccccc32)CC1 (stereo unspecified)
Reversal activity [1]: 68%
Antimalarial activity [2]: 67%

COc1ccc(OCC(O)CN2CCN(C3c4ccccc4CCc4ccccc43)CC2)cc1 (stereo unspecified)
Reversal activity [34]: 90%
Antimalarial activity [2]: 147%

CC(=O)OCC#CCN1CCN(C2c3ccccc3CCc3ccccc32)CC1
Reversal activity [3]: 0%
Antimalarial activity [2]: 116%

CCCCCCC(O)CN1CCN(C2c3ccccc3CCc3ccccc32)CC1 (stereo unspecified)
Reversal activity [1]: 102%
Antimalarial activity [2]: 92%

C=CC(CO)N1CCN(C2c3ccccc3CCc3ccccc32)CC1 (stereo unspecified)
Reversal activity [4]: 17%
Reversal activity [5]: 69%
Reversal activity [8]: 33%
Reversal activity [9]: 59%
Antimalarial activity [35]: 103%
Reversal activity [11]: 2.6%
Reversal activity [12]: 4%
Reversal activity [14]: 37%
Reversal activity [15]: 0%
Reversal activity [16]: 13%
Reversal activity [18]: 0%
Reversal activity [36]: 2.6%
Reversal activity [19]: 8.6%
Reversal activity [21]: 0%
Reversal activity [27]: 37%
Reversal activity [30]: 35%
Reversal activity [31]: 23%

Cl.c1ccc2c(c1)CCc1ccccc1C2N1CCN(C2c3ccccc3CCc3ccccc32)CC1
Reversal activity [1]: 81%
Antimalarial activity [2]: 108%

CCC(O)CN1CCN(C2c3ccccc3CCc3ccccc32)CC1 (stereo unspecified)
Reversal activity [3]: 0%
Antimalarial activity [2]: 99%

OCC#CCN1CCN(C2c3ccccc3CCc3ccccc32)CC1
Reversal activity [3]: 0%
Antimalarial activity [2]: 121%

OC(COc1ccccc1)CN1CCN(C2c3ccccc3CCc3ccccc32)CC1 (stereo unspecified)
Reversal activity [1]: 113%
Antimalarial activity [2]: 136%

C=CCCCCC(O)CN1CCN(C2c3ccccc3CCc3ccccc32)CC1 (stereo unspecified)
Reversal activity [1]: 8.9%
Antimalarial activity [2]: 108%

C=CCCCCCCC(O)CN1CCN(C2c3ccccc3CCc3ccccc32)CC1 (stereo unspecified)
Reversal activity [1]: 6.8%
Antimalarial activity [2]: 68%
